Laboratory results reported in article PMC9305876 (International Journal of Cosmetic Science, 2022).

Key:
[1] = target: T1, recombinant human tyrosinase (Homo sapiens, UniProt P14679); experiment: biochemical
T1 sequence (P14679 19-476 limits assumed): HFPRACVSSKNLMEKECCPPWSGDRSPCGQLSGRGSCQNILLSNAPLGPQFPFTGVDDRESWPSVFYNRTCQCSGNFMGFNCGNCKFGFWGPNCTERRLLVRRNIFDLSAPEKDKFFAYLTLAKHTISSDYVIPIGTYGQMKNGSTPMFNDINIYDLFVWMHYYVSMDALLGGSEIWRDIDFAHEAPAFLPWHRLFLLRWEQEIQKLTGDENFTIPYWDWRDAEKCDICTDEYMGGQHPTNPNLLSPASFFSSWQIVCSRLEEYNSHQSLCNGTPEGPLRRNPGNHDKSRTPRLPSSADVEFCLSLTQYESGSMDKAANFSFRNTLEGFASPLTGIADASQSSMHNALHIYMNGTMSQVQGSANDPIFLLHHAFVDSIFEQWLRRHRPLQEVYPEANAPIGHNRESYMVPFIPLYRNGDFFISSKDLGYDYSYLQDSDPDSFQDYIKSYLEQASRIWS

[2] = tested on: primary human epidermal melanocytes; experiment: Melanin content assay in melanocyte cultures; type: cell-based; conditions: for inhibition of melanin production in melanocytes: 72 h of treatment, at similar doses, mean ± SD; for reduction in melanin synthesis: 72 h
primary melanocytes = experiment: Cell viability; type: cell-based, human
Method in brief: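 Neonatal foreskin primary human epidermal melanocytes at passages 4–6 were grown in Medium 254‑CF with melanocyte growth supplement at 37°C and 5% CO2. They were exposed to test compound for 72 h, starting 24 h after plating, alongside 0.1% (v/v) DMSO or medium vehicle controls. Cells were washed in Ca/Mg‑free PBS and loaded with 1 µM Calcein‑AM for 30 min at 37°C, protected from light. Fluorescence was read at ex 490/em 520 nm, with cell‑free blank wells.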

| Structure (SMILES) | IC50 [1] [µM] | inhibition of melanin production in melanocytes [2] [%] | maximum non‐cytotoxic dose for primary melanocytes (primary melanocytes) [mM] | reduction in melanin synthesis ([2]; niacinamide alone (comparator to 10 mM in combination)) [%] | reduction in melanin synthesis ([2]; 4‐HR alone (comparator to 1 µM in combination)) [%] |
| --- | --- | --- | --- | --- | --- |
| CCCCc1ccc(O)cc1O [4‐BR, 4‐butylresorcinol] | 13 | 28.6 ± 3 | – | – | – |
| NC(=O)c1cccnc1 [niacinamide] | – | – | 10 | 7.2 ± 4.3 | – |
| CCCCCCc1ccc(O)cc1O [4‐HR, 4‐hexylresorcinol] | 16 | 35 ± 1.9 | 0.01 | – | 7.3 ± 3 |
| Oc1ccc(O)cc1 [Hydroquinone, hydroquinone] | > 1000 | – | – | – | – |
